The RNAGym collection of RNA variant scans (doi:10.1126/science.aae0568)
This sample holds only a part of the variants without activity.

B1: tRNA (parent)
chain: GUUCCGUUGGCGUAAUGGUAACGCGUCUCCCUCCUAAGGAGAAGACUGCGGGUUCGAGUCCCGUACGGAACG

Variants of: B1
Assay: yeast fitness relative to wild type (ratio to wild type); higher = fitter; tRNA-Arg(CCU), competitive growth, 37 C, YPD
Procedure, shortened: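 Changes in genotype frequencies gave Darwinian fitness relative to wild type. Frequencies were read by 100-nucleotide paired-end sequencing of gene amplicons before and after pooled Saccharomyces cerevisiae strains, carrying tRNA-Arg(CCU) gene variants at the native locus, were competed in YPD at 37°C for 24 hours in six replicates. A genotype was kept only with ≥ 100 starting reads, and estimates < 0.5 were set to 0.5.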

Compared with U3C C5A G18C A45C G56C C60U G68U, U3C G9A G17A is higher in yeast fitness: no more than 0.5 for the first, 0.798 for the second.

Going from U3C C4A A15C C27G C33U C61G to U3C C31U C49U, the yeast fitness rises from no more than 0.5 to 0.919.

Compared with U3C A20U A69G, U3C C30A A40U is higher in yeast fitness: 0.612 for the first, 0.634 for the second.

First: U3C C24A C62A A65C
Second: U3C C11A C27G C33A
The yeast fitness of the first is lower: no more than 0.5 for the first, 0.579 for the second.

First: U3C C30G
Second: U3C G10A C22A C24G U54C
The yeast fitness of the first is higher: 0.677 for the first, no more than 0.5 for the second.

Going from U3C C46G C62A to U3C C49U A70C, the yeast fitness rises from 0.564 to 0.751.

Compared with U3C C4U A70U, U3C A15G G25C C66G is lower in yeast fitness: 0.841 for the first, no more than 0.5 for the second.

Compared with U3C C46U U64C, U3C A43U G44C U64C is lower in yeast fitness: 0.802 for the first, 0.567 for the second.

U3C G9C C11U C30G C55A A69C and U3C C29G G38A A43G G50A cannot be ordered by yeast fitness: no more than 0.5 for the first, no more than 0.5 for the second.

Compared with U3C C22G G25A, U3C C62U U64A is lower in yeast fitness: 1.02 for the first, no more than 0.5 for the second.

First: U3C C22U A36U C62U
Second: U3C G9A A69C
The yeast fitness of the first is lower: no more than 0.5 for the first, 0.905 for the second.

First: U3C C60A C66U
Second: U3C C34A G44A G52A C55U A70G
The yeast fitness of the first is higher: 0.651 for the first, no more than 0.5 for the second.

Compared with U3C C11A U19G C24A A40C A45U, U3C C31U A43G A69U is higher in yeast fitness: no more than 0.5 for the first, 0.733 for the second.

Compared with U3C A36U G39A, U3C A14U A37U C60A is higher in yeast fitness: no more than 0.5 for the first, 0.586 for the second.

U3C C24U C55G and U3C G9A A20C C29U G50C U59G C62U G68A cannot be ordered by yeast fitness: no more than 0.5 for the first, no more than 0.5 for the second.

First: U3C C4U A69U A70U
Second: U3C G12A C29G C34U A36C C61A
The yeast fitness of the first is lower: no more than 0.5 for the first, 0.587 for the second.

Going from U3C C5U A37U C49U U53C to U3C C5A A15U A20G, the yeast fitness falls from 0.597 to no more than 0.5.

Going from U3C G9C C46U to U3C C5A C55A C60A, the yeast fitness falls from 0.567 to no more than 0.5.

U3C C31G U59A and U3C C11A U32G G39A C61A C62A cannot be ordered by yeast fitness: no more than 0.5 for the first, no more than 0.5 for the second.

Compared with U3C C30G G52A A70U, U3C C4G U8G C34U A37G is lower in yeast fitness: 0.641 for the first, no more than 0.5 for the second.

Compared with U3C C4G, U3C C30G C31U C60G C61G is lower in yeast fitness: 0.891 for the first, 0.571 for the second.

First: U3C C4G A20G A43G
Second: U3C A57U
The yeast fitness of the first is lower: no more than 0.5 for the first, 0.713 for the second.

U3C A15G C30A A57G and U3C C24U C55G A70U cannot be ordered by yeast fitness: no more than 0.5 for the first, no more than 0.5 for the second.

Compared with U3C G9C C11U C30G A43C U64C, U3C C5G A21U A42C A70G is higher in yeast fitness: no more than 0.5 for the first, 0.542 for the second.

Compared with U3C C46U U54A, U3C C62U G67A is higher in yeast fitness: no more than 0.5 for the first, 0.587 for the second.

Going from U3C C22U C31U to U3C C27U A69U, the yeast fitness rises from 0.691 to 0.806.

Going from U3C C5G C11G to U3C C27G C49A A70G, the yeast fitness rises from no more than 0.5 to 0.593.

U3C A21G G44C G63C and U3C C24G C31G C61G cannot be ordered by yeast fitness: no more than 0.5 for the first, no more than 0.5 for the second.

Compared with U3C C31U C66U, U3C C11A C31A G68C is lower in yeast fitness: 0.898 for the first, 0.582 for the second.

Compared with U3C C34A G44A G52A U53C C55U, U3C C55G is higher in yeast fitness: 0.527 for the first, 0.619 for the second.

U3C G6A C30U G39A A45G C46U C49G and U3C G10C C22U C55G cannot be ordered by yeast fitness: no more than 0.5 for the first, no more than 0.5 for the second.

Compared with U3C C5G G67U, U3C C46G A69U is higher in yeast fitness: 0.542 for the first, 0.807 for the second.

First: U3C A21G A43U
Second: U3C A42U A45U U64C
The yeast fitness of the first is higher: 0.989 for the first, 0.885 for the second.

Going from U3C C33G C60A to U3C C31U A70G, the yeast fitness rises from no more than 0.5 to 0.812.

Compared with U3C A42C A65U, U3C A42G is higher in yeast fitness: 0.651 for the first, 0.883 for the second.

Compared with U3C A42U, U3C A42C is lower in yeast fitness: 0.9 for the first, 0.85 for the second.

U3C C62G G68A and U3C G6A G18C C30U C31U G48A C55G G67A cannot be ordered by yeast fitness: no more than 0.5 for the first, no more than 0.5 for the second.

Compared with U3C A43U A45G, U3C C60A is higher in yeast fitness: 0.567 for the first, 0.619 for the second.

U3C A40C A45G C46A and U3C G6C A14U G25A G38A U47A A69C cannot be ordered by yeast fitness: no more than 0.5 for the first, no more than 0.5 for the second.

Compared with U3C G10A U54C G56C G58A, U3C C11U G18C C66U is lower in yeast fitness: 0.553 for the first, 0.516 for the second.

Going from U3C C31U G44A to U3C C24G G50C G68C, the yeast fitness falls from 0.721 to no more than 0.5.

Going from U3C A42U C61G to U3C C22G C62U, the yeast fitness falls from 0.66 to 0.64.
